According to ChEMBL document CHEMBL1152809, “Structure-activity relationships of orotidine-5'-monophosphate decarboxylase inhibitors as anticancer agents” (J Med Chem, 2009):
Calls of active or inactive are those of the source. No cut-off for these calls is given here.

Key:
[1] = biological target: Orotidine 5'-phosphate decarboxylase (Methanobacterium thermoautotrophicum, UniProt O26232); test: Reversible inhibition of Methanobacterium thermoautotrophicum ODCase; parameters: species or system Methanothermobacter thermautotrophicus
Orotidine 5'-phosphate decarboxylase, sequence (O26232 whole entry): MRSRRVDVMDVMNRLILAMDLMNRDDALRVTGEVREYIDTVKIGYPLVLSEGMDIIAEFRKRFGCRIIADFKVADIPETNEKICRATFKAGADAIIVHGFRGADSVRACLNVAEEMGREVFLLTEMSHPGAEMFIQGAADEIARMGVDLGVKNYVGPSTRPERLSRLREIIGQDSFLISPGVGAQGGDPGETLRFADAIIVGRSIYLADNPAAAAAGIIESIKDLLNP
In short: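 Inhibitor levels span 0-1.0 µM up to 0-4.0 mM depending on compound. Rates from heat flow fitted to a competitive model for Ki; experiments in triplicate.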

[2] = biological target: T1, Uridine 5'-monophosphate synthase (Homo sapiens, UniProt P11172); test: Reversible inhibition of human ODCase
T1 sequence (P11172 whole entry): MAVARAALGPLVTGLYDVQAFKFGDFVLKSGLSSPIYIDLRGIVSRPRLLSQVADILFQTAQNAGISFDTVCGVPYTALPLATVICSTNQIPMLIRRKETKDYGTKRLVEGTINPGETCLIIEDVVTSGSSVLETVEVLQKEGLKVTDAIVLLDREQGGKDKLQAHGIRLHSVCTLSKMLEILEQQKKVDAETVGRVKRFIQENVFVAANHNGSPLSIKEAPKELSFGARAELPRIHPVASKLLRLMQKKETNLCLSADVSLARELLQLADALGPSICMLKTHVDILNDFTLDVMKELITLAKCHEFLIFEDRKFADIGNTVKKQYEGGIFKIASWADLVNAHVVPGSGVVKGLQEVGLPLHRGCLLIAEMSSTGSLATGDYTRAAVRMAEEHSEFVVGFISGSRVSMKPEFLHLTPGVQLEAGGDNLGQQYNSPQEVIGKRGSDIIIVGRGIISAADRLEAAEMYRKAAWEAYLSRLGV
In short: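 Human ODCase at 60 nM in 50 mM Tris, 1 mM DTT, assayed by ITC at 37 °C. Enzyme mixed with inhibitor (stocks in 50 mM Tris pH 7.5) and the reaction started with OMP, 15 or 20 µM final. Inhibitor ranges from 0-1.0 µM up to 0-500 µM. Ki from direct fit of decarboxylation rates; triplicates.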

T47D = test: Antitumor activity against human T47D cells up to 50 uM after 3 days by WST1 assay; assay type: functional, cell-based
In short: (§1)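 Cell lines grown in Iscove's MDM with 5% FCS, 50 µM 2-mercaptoethanol, penicillin and streptomycin; suspension lines kept at 0.5-1.5 × 10^6 cells/mL, adherent lines subconfluent. Cells seeded in triplicate at 10^4 cells/100 µL. Compounds were dissolved in water and added immediately at 0 to 100 µM final. WST.1 read at 440 nm on day 3; IC50 taken from OD versus concentration plots.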

[3] = Antitumor activity against human MDA468 cells after 3 days by WST1 assay; assay type: functional, cell-based; conditions: MDA-MB-468, 72 h; in short: as §1
[4] = Cytotoxicity against human CCD-967 cells up to 50 uM after 3 days by WST1 assay; assay type: cell-based; conditions: ccd-967, 72 h
In short: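 Cells grown in Iscove's MDM with 5% FCS, 50 µM 2-mercaptoethanol and antibiotics, kept subconfluent if adherent. Seeded in triplicate at 10^4 cells/100 µL with compounds (in water) added at once, 0 to 100 µM final. WST.1 formazan read at 440 nm on day 3; IC50 from OD versus concentration.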

Hs-578T = test: Antitumor activity against human Hs 578T cells up to 50 uM after 3 days by WST1 assay; assay type: functional, cell-based; in short: as §1
SNB-19 = test: Antitumor activity against human SNB19 cells up to 50 uM after 3 days by WST1 assay; assay type: functional, cell-based; in short: as §1
SKW3 = test: Induction of apoptosis in human SKW3 cells at 4 uM by annexin V/propidium iodide staining assay
[5] = Antitumor activity against human OCI-My 2 cells after 3 days by WST1 assay; assay type: functional, cell-based; conditions: 72 h; in short: as §1
PC-3 = test: Antitumor activity against human PC3 cells up to 50 uM after 3 days by WST1 assay; assay type: functional, cell-based; in short: as §1
MCF7 [6] = test: Antitumor activity against human MCF7 cells after 3 days by WST1 assay; assay type: functional, cell-based; conditions: MCF7, 72 h; in short: as §1
[7] = Antitumor activity against human SKW3 cells after 3 days by WST1 assay; assay type: functional, cell-based; conditions: SKW3, 72 h; in short: as §1
ML1 = test: Induction of apoptosis in human OCI-AML1 cells by […]/propidium iodide staining assay; assay type: functional, cell-based
In short: (§2)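 Cells seeded in duplicate at 10^5 cells/mL; inhibitors added straight after seeding at 4 µM final, water in control wells. Cells harvested every 24 h, washed in PBS, stained with Annexin V/propidium iodide (1:200) and analysed by FACS; apoptotic cells scored as Annexin V+/PI-, necrotic as Annexin V+/PI+.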

[8] = Antitumor activity against human OCI-LY7 cells after 3 days by WST1 assay; assay type: functional, cell-based; conditions: OCI-Ly7, 72 h; in short: as §1
[9] = Antitumor activity against human LOX cells after 3 days by WST1 assay; assay type: functional, cell-based; conditions: 72 h; in short: as §1
[10] = Antitumor activity against human OCI-AML1 cells after 3 days by WST1 assay; assay type: functional, cell-based; conditions: ML1, 72 h; in short: as §1
OCI-AML2 = test: Antitumor activity against human OCI-AML2 cells after 3 days by WST1 assay; assay type: functional, cell-based; conditions: OCI-AML2, 72 h; in short: as §1
OCI-Ly7 = test: Induction of apoptosis in human OCI-LY7 cells 4 uM by […]/propidium iodide staining assay; assay type: functional, cell-based; in short: as §2
Homo sapiens = species: Homo sapiens; test: Induction of apoptosis in human OCI-My 2 cells 4 uM by […]/propidium iodide staining assay; assay type: functional, cell-based; in short: as §2
[11] = biological target: T2, Uridine 5'-monophosphate synthase (Homo sapiens) (UniProt P11172); test: (§3) Irreversible inhibition of human ODCase
T2 sequence (whole entry): T1 sequence (P11172 whole entry)

[12] = biological target: T1, Uridine 5'-monophosphate synthase; test: as §3
COLO 205 = test: Antitumor activity against human COLO205 cells after 3 days by WST1 assay; assay type: functional, cell-based; conditions: COLO 205, 72 h; in short: as §1
MCF7 [13] = test: Antitumor activity against human MCF7 cells up to 50 uM after 3 days by WST1 assay; assay type: functional, cell-based; in short: as §1
MDA-MB-468 = test: Antitumor activity against human MDA468 cells up to 50 uM after 3 days by WST1 assay; assay type: functional, cell-based; in short: as §1
OVCAR-4 = test: Antitumor activity against human OVCAR4 cells after 3 days by WST1 assay; assay type: functional, cell-based; conditions: OVCAR-4, 72 h; in short: as §1

SMILES	Ki [1]	Ki [2]	Activity (T47D)	IC50 [3]	Activity [4]	Activity (Hs-578T)	Activity (SNB-19)	IC50 [5]	Activity (PC-3)	IC50 (MCF7 [6])	IC50 [7]	IC50 [8]	IC50 [9]	IC50 [10]	IC50 (OCI-AML2)	IC50 (COLO 205)	Activity (MCF7 [13])	Activity (MDA-MB-468)	IC50 (OVCAR-4)	also measured
CCc1c(F)c(=O)[nH]c(=O)n1[C@@H]1O[C@H](COP(=O)(O)O)[C@@H](O)[C@H]1O	29 µM	0.35 µM																		
O=Cc1c(F)c(=O)[nH]c(=O)n1[C@@H]1O[C@H](CO)[C@@H](O)[C@H]1O			inactive	1.9 µM	Not Active	inactive	inactive	0.4 µM	inactive	23.7 µM	300 nM	0.6 µM	0.4 µM	0.3 µM	0.7 µM					Activity (SKW3): Active; Activity (ML1): Active; Activity (OCI-Ly7): Active; Activity (Homo sapiens): Active
Nc1c(F)c(=O)[nH]c(=O)n1[C@@H]1O[C@H](COP(=O)(O)O)[C@@H](O)[C@H]1O	11.4 µM	16.6 µM																		
O=c1[nH]c(=O)n([C@@H]2O[C@H](COP(=O)(O)O)[C@@H](O)[C@H]2O)c(I)c1F																				Kinact [11]: 158 h⁻¹; Ki [12]: 1.1 µM
[N-]=[N+]=Nc1c(F)c(=O)[nH]c(=O)n1[C@@H]1O[C@H](COP(=O)(O)O)[C@@H](O)[C@H]1O	0.36 µM																			Kinact [11]: 41 h⁻¹; Ki [12]: 18.2 µM
[N-]=[N+]=Nc1cc(=O)[nH]c(=O)n1[C@@H]1O[C@H](CO)[C@@H](O)[C@H]1O			inactive	> 50 µM	Not Active	inactive	inactive	> 50 µM	inactive	> 50 µM	> 50000 nM	> 50 µM	> 50 µM	> 50 µM	> 50 µM	> 50 µM	inactive	inactive	> 50 µM	
O=c1cc(O)n([C@@H]2O[C@H](COP(=O)(O)O)[C@@H](O)[C@H]2O)c(=O)[nH]1			inactive	> 50 µM	Not Active	inactive	inactive	> 50 µM	inactive	> 50 µM	> 50000 nM	> 50 µM	> 50 µM	> 50 µM	> 50 µM	> 50 µM	inactive	inactive	> 50 µM	
O=c1cnn([C@@H]2O[C@H](COP(=O)(O)O)[C@@H](O)[C@H]2O)c(=O)[nH]1 [6-AZA-URIDINE MONOPHOSPHATE]			inactive	> 50 µM	Not Active	inactive	inactive	18.7 µM	inactive	> 50 µM	2800 nM	> 50 µM	6.7 µM	6.1 µM	16 µM	> 50 µM	inactive	inactive	> 50 µM	
O=c1[nH]c(=O)n([C@@H]2O[C@H](COP(=O)(O)O)[C@@H](O)[C@H]2O)cc1F	645 µM	98 µM																		
